From ChEMBL document CHEMBL1121582, “Structure-activity relationship of diphenylthiourea antivirals” (1980)

What was measured:
Type in all cases: functional
Poliovirus 1 [1] = assay: Antiviral activity was evaluated in vitro against human poliovirus as inhibition zone in agar-diffusion plaque-inhibition test
How it was run: (§1)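 FL cell monolayers were infected with virus (adsorption 60 min at 20 °C) at a dose giving semiconfluent plaques in 24-48 h at 37 °C. Cells were overlaid with 1% agar in Eagle medium with 10% heated calf serum. 0.1 mL of compound, usually a 2-4% solution, went into 6 mm glass cylinders set in the agar. A second overlay held 0.02% neutral red. Plaque-inhibition and cytotoxicity zone diameters (mm) were read using 3-5 cylinders in at least two dishes. Grading: -, ≤5 mm; ±, 6-10; +, 11-20; ++, ≥20.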

Homo sapiens [2] = species on record: Homo sapiens; assay: Antiviral activity was evaluated in vitro against human poliovirus as antiviral affect in agar-diffusion plaque-inhibition test(- => inhibition, diameter < = 5 mm); how it was run: as §1
Poliovirus 1 [3] = assay: Antiviral activity was evaluated in vitro against human poliovirus as toxicity zone in agar-diffusion plaque-inhibition test; how it was run: as §1
Homo sapiens [4] = species on record: Homo sapiens; assay: Antiviral activity was evaluated in vitro against human poliovirus as antiviral affect in agar-diffusion plaque-inhibition test (+/- => inhibition, diameter = 6-10 mm); how it was run: as §1
[5] = Antiviral activity was evaluated in vitro against human ECHO virus as antiviral affect in agar-diffusion plaque-inhibition test (- => inhibition, diameter < = 5 mm)
How it was run: (§2)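 FL cell monolayers in 90 mm dishes infected with virus dose giving semiconfluent plaques (adsorption 60 min, 20 °C), then 1% agar overlay in Eagle MM with 10% heated calf serum. Compound, 0.1 mL of usually 2-4% ethanol solution, was placed in 6 mm glass cylinders set in the agar. Concentrations were preliminarily checked as well-tolerated by the cells. Incubation was 24-48 h at 37 °C, followed by a second overlay of 1.5% agar with 0.02% neutral red. Read-out was the diameter of the plaque-inhibition zone and the cytotoxicity zone, using 3-5 cylinders per compound in ≥2 dishes. Scoring: - Δϕ ≤5 mm; ± 6-10; + 11-20; ++ ≥20 mm.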

Homo sapiens [6] = species on record: Homo sapiens; assay: Antiviral activity was evaluated in vitro against human Coxsackie virus as antiviral affect in agar-diffusion plaque-inhibition test (- => inhibition, diameter < = 5 mm); how it was run: as §2
[7] = Antiviral activity was evaluated in vitro against human poliovirus as antiviral affect in agar-diffusion plaque-inhibition test (- => inhibition, diameter < = 5 mm); how it was run: as §1
[8] = Antiviral activity was evaluated in vitro against human poliovirus as antiviral affect in agar-diffusion plaque-inhibition test - => inhibition diameter < = 5 mm; how it was run: as §1
Homo sapiens [9] = species on record: Homo sapiens; assay: Antiviral activity was evaluated in vitro against human Coxsackie virus as antiviral affect in agar-diffusion plaque-inhibition test (- =>inhibition, diameter < = 5 mm); how it was run: as §2
Homo sapiens [10] = species on record: Homo sapiens; assay: Antiviral activity was evaluated in vitro against human Coxsackie virus as antiviral affect in agar-diffusion plaque-inhibition test (+/- => inhibition, diameter 6-10 mm); how it was run: as §1
[11] = Antiviral activity was evaluated in vitro against human Coxsackie virus as toxicity zone in agar-diffusion plaque-inhibition test; how it was run: as §1
Homo sapiens [12] = species on record: Homo sapiens; assay: Antiviral activity was evaluated in vitro against human ECHO virus as antiviral affect in agar-diffusion plaque-inhibition test (+ => inhibition diameter = 11-20 mm); how it was run: as §1
[13] = Antiviral activity was evaluated in vitro against human ECHO virus as toxicity zone in agar-diffusion plaque-inhibition test; how it was run: as §1
cells [14] = settings: Homo sapiens
cells [15] = settings: Homo sapiens; remark: listed apart in the source
Homo sapiens [16] = species on record: Homo sapiens; assay: Antiviral activity was evaluated in vitro against human Coxsackie virus as antiviral affect in agar-diffusion plaque-inhibition test(- => inhibition, diameter < = 5 mm); how it was run: as §1
cells [17] = settings: Homo sapiens; remark: listed apart in the source
Homo sapiens [18] = species on record: Homo sapiens; assay: Antiviral activity was evaluated in vitro against human ECHO virus as antiviral affect in agar-diffusion plaque-inhibition test(- => inhibition, diameter < = 5 mm); how it was run: as §1
Homo sapiens [19] = species on record: Homo sapiens; assay: Antiviral activity was evaluated in vitro against human ECHO virus as antiviral affect in agar-diffusion plaque-inhibition test (+/- =>inhibition, diameter 6-10 mm); how it was run: as §1
Homo sapiens [20] = species on record: Homo sapiens; assay: Antiviral activity was evaluated in vitro against human Coxsackie virus as antiviral affect in agar-diffusion plaque-inhibition test (- => inhibition diameter < = 5 mm); how it was run: as §2
Homo sapiens [21] = species on record: Homo sapiens; assay: Antiviral activity was evaluated in vitro against human ECHO virus as antiviral affect in agar-diffusion plaque-inhibition test (- => inhibition diameter < = 5 mm); how it was run: as §2
Homo sapiens [22] = species on record: Homo sapiens; assay: Antiviral activity was evaluated in vitro against human poliovirus as antiviral affect in agar-diffusion plaque-inhibition test (- => inhibition diameter < = 5 mm); how it was run: as §1

For `Oc1ccc(/N=C(\S)Nc2ccc(O)cc2)cc1`, which Inhibition zone (Poliovirus 1 [1]) is on record?
The Inhibition zone was 0 mm.

And the Antiviral effect (Homo sapiens [2])?
Its Antiviral effect is “Not toxic”.

What about the Toxicity zone (Poliovirus 1 [3]) of the same compound?
Its Toxicity zone is 0 mm.

What does the source list for `Oc1ccc(N/C(S)=N/c2ccccc2)cc1`?
Antiviral effect (Homo sapiens [4]): +/-; Antiviral effect [5]: Not toxic

For `O=C(O)c1ccc(N/C(S)=N/c2ccccc2)cc1`, which Antiviral effect (Homo sapiens [6]) is on record?
Its Antiviral effect is “Not toxic”.

What about the Antiviral effect [7] of the same compound?
The Antiviral effect was “Not toxic”.

And the Antiviral effect [5]?
The Antiviral effect was “Not toxic”.

With `Nc1cccc(NC(=O)Nc2ccccc2)c1` as the compound, how does the Inhibition zone (Poliovirus 1 [1]) read?
The Inhibition zone was 0 mm.

What about the Antiviral effect [8] of the same compound?
Its Antiviral effect is “Not toxic”.

What about the Toxicity zone (Poliovirus 1 [3]) of the same compound?
Its Toxicity zone is 0 mm.

Which Inhibition zone (Poliovirus 1 [1]) does the source give for `Nc1ccccc1NC(=O)Nc1ccccc1` here?
The Inhibition zone was 0 mm.

What about the Antiviral effect [8] of the same compound?
Its Antiviral effect is “Not toxic”.

What about the Toxicity zone (Poliovirus 1 [3]) of the same compound?
The Toxicity zone was 0 mm.

Which Inhibition zone (Poliovirus 1 [1]) does the source give for `NC(N)=S` [THIOUREA] here?
The Inhibition zone was 26 mm.

And the Antiviral effect [8]?
Its Antiviral effect is “Not toxic”.

And the Toxicity zone (Poliovirus 1 [3])?
Its Toxicity zone is 22 mm.

For `O=C(O)c1ccccc1/N=C(/S)Nc1ccccc1`, which Antiviral effect (Homo sapiens [6]) is on record?
The Antiviral effect was “Not toxic”.

What does the source list for `Oc1ccccc1/N=C(/S)Nc1ccccc1`?
Antiviral effect (Homo sapiens [9]): Not toxic; Antiviral effect [7]: Not toxic; Antiviral effect [5]: Not toxic

Which Inhibition zone (Poliovirus 1 [1]) does the source give for `Nc1ccccc1/N=C(\S)Nc1ccccc1N` here?
Its Inhibition zone is 53.7 mm.

And the Antiviral effect (Homo sapiens [10])?
Its Antiviral effect is “+/-”.

What about the Toxicity zone [11] of the same compound?
The Toxicity zone was 34 mm.

What about the Antiviral effect (Homo sapiens [12]) of the same compound?
Its Antiviral effect is “Not toxic”.

What about the Toxicity zone [13] of the same compound?
The Toxicity zone was 43.5 mm.

What about the Toxicity zone (Poliovirus 1 [3]) of the same compound?
The Toxicity zone was 39.4 mm.

Which Inhibition zone (Poliovirus 1 [1]) does the source give for `Nc1ccc(NC(=O)Nc2ccccc2)cc1` here?
Its Inhibition zone is 0 mm.

What about the Antiviral effect [8] of the same compound?
Its Antiviral effect is “Not toxic”.

And the Toxicity zone (Poliovirus 1 [3])?
The Toxicity zone was 0 mm.

For `O=C(Nc1ccccc1)Nc1ccc(O)cc1`, which Inhibition zone (Poliovirus 1 [1]) is on record?
The Inhibition zone was 0 mm.

And the Antiviral effect [8]?
Its Antiviral effect is “Not toxic”.

What about the Toxicity zone (Poliovirus 1 [3]) of the same compound?
Its Toxicity zone is 0 mm.

For `Oc1cccc(N/C(S)=N/c2ccccc2)c1`, which inhibition at 200 µM (cells [14]) is on record?
The inhibition at 200 µM was 99.9%.

And the Inhibition zone (Poliovirus 1 [1])?
The Inhibition zone was 33 mm.

What about the inhibition at 100 µM (cells [15]) of the same compound?
Its inhibition at 100 µM is 99.4%.

And the Toxicity zone (Poliovirus 1 [3])?
The Toxicity zone was 15.8 mm.

Which results are given for `O=C(Nc1ccccc1)Nc1cccc(O)c1`?
inhibition at 200 µM (cells [14]): 96.3%; Inhibition zone (Poliovirus 1 [1]): 13.3 mm; Antiviral effect (Homo sapiens [16]): Not toxic; Antiviral effect (Homo sapiens [4]): Not toxic; Toxicity zone [11]: 6.5 mm; inhibition at 100 µM (cells [17]): 66.3%; Toxicity zone [13]: 6.5 mm; Antiviral effect (Homo sapiens [18]): Not toxic; Toxicity zone (Poliovirus 1 [3]): 7.3 mm

What does the source list for `Oc1cccc(/N=C(\S)Nc2cccc(O)c2)c1`?
inhibition at 200 µM (cells [14]): 89%; Inhibition zone (Poliovirus 1 [1]): 26.7 mm; Antiviral effect (Homo sapiens [10]): +/-; Antiviral effect (Homo sapiens [19]): +/-; Toxicity zone [11]: 33.3 mm; inhibition at 100 µM (cells [17]): 73.5%; Toxicity zone [13]: 29 mm; Toxicity zone (Poliovirus 1 [3]): 11.4 mm

For `Nc1ccc(N/C(S)=N/c2ccccc2)cc1`, which Antiviral effect (Homo sapiens [20]) is on record?
The Antiviral effect was “Not toxic”.

What about the Antiviral effect (Homo sapiens [21]) of the same compound?
Its Antiviral effect is “Not toxic”.

What about the Inhibition zone (Poliovirus 1 [1]) of the same compound?
Its Inhibition zone is 0 mm.

What about the Antiviral effect (Homo sapiens [22]) of the same compound?
Its Antiviral effect is “Not toxic”.

What about the Toxicity zone (Poliovirus 1 [3]) of the same compound?
The Toxicity zone was 0 mm.

What does the source list for `Nc1ccccc1/N=C(/S)Nc1ccccc1`?
inhibition at 200 µM (cells [14]): 98.7%; Inhibition zone (Poliovirus 1 [1]): 28 mm; Antiviral effect (Homo sapiens [16]): Not toxic; Toxicity zone [11]: 41 mm; Toxicity zone [13]: 37 mm; Antiviral effect (Homo sapiens [18]): Not toxic; Toxicity zone (Poliovirus 1 [3]): 9 mm

Which Inhibition zone (Poliovirus 1 [1]) does the source give for `Nc1cccc(O)c1` [3-AMINOPHENOL] here?
Its Inhibition zone is 0 mm.

And the Antiviral effect [8]?
Its Antiviral effect is “Not toxic”.

And the Toxicity zone (Poliovirus 1 [3])?
The Toxicity zone was 0 mm.

With `O=C(O)c1ccc(N/C(S)=N/c2ccccc2)cc1O` as the compound, how does the inhibition at 200 µM (cells [14]) read?
The inhibition at 200 µM was 99.9%.

What about the Inhibition zone (Poliovirus 1 [1]) of the same compound?
The Inhibition zone was 36.1 mm.

And the Toxicity zone (Poliovirus 1 [3])?
Its Toxicity zone is 17.9 mm.

For `O=C(Nc1ccccc1)Nc1ccccc1O`, which Inhibition zone (Poliovirus 1 [1]) is on record?
The Inhibition zone was 36.2 mm.

And the Antiviral effect [7]?
The Antiviral effect was “Not toxic”.

What about the Toxicity zone (Poliovirus 1 [3]) of the same compound?
The Toxicity zone was 32 mm.

Which Inhibition zone (Poliovirus 1 [1]) does the source give for `CC(=O)Nc1cccc(O)c1` [METACETAMOL] here?
The Inhibition zone was 0 mm.

What about the Antiviral effect [7] of the same compound?
The Antiviral effect was “Not toxic”.

And the Toxicity zone (Poliovirus 1 [3])?
Its Toxicity zone is 0 mm.

With `O=C(O)c1cccc(N/C(S)=N/c2ccccc2)c1` as the compound, how does the Antiviral effect (Homo sapiens [6]) read?
Its Antiviral effect is “Not toxic”.

What about the Antiviral effect [7] of the same compound?
The Antiviral effect was “Not toxic”.

What about the Antiviral effect [5] of the same compound?
Its Antiviral effect is “Not toxic”.

Which Inhibition zone (Poliovirus 1 [1]) does the source give for `Nc1ccc(/N=C(\S)Nc2ccc(N)cc2)cc1` here?
Its Inhibition zone is 0 mm.

What about the Antiviral effect [8] of the same compound?
The Antiviral effect was “Not toxic”.

What about the Toxicity zone (Poliovirus 1 [3]) of the same compound?
Its Toxicity zone is 0 mm.

For `Nc1cccc(N/C(S)=N/c2ccccc2)c1`, which inhibition at 200 µM (cells [14]) is on record?
The inhibition at 200 µM was 100%.

What about the Inhibition zone (Poliovirus 1 [1]) of the same compound?
The Inhibition zone was 28.3 mm.

What about the Toxicity zone [11] of the same compound?
The Toxicity zone was 16.7 mm.

What about the Toxicity zone [13] of the same compound?
Its Toxicity zone is 20 mm.

What about the Toxicity zone (Poliovirus 1 [3]) of the same compound?
The Toxicity zone was 18 mm.
